Sampled rows, rich in hits. Any-hit rate of the full collection: about 5.8%.
WT yeast gro inh: growth inhibition of WT strain, primary screen, mitochondrial fusion inhibitor project, WT and mutant strains, chemical genetic | mitochondrial fusion phenotypic screen | inhibition, % at 10 µM | 2.1% of 190,000 active | AID 1362, 2008; in the data active = inhibition above about 58%; tested in S. cerevisiae
RBBP9 inhibitor: human RBBP9 inhibitors, primary screen, biochemical, fluorescence polarization, FP-Rh probe, HTS | Serine hydrolase RBBP9 (Homo sapiens), O75884 | recombinant RBBP9 | inhibition, % at 7.94 µM | 0.2% of 220,000 active;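 active = inhibition above the campaign mean of all tested compounds plus 3 SD, cut at about 14% in these data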;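 note: plate controls were DMSO wells with RBBP9 for no effect and wells lacking RBBP9 protein for full effect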
Target sequence (O75884 whole entry, looked up): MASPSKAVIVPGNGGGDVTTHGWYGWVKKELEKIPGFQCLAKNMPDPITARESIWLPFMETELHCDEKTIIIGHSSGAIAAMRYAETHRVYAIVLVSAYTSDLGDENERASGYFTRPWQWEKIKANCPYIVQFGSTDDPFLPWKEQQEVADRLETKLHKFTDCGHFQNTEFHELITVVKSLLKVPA
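Test system: recombinant human RBBP9; Timing: 30 min then 45 min, 25 °C; Detection: fluorescence polarization; Control set: RBBP9 with DMSO as uninhibited control, no-protein wells as full inhibition; Compound dosing: one concentration, 7.94 µM nominal, 0.794% DMSO; Probe or stimulus: FP-Rh activity-based probe, 375 nM before mixing.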
ROMK mod: ROMK potassium channel modulators, primary screen, cell-based, thallium flux, MLSMR library; ATP-sensitive inward rectifier potassium channel 1 (Homo sapiens), P48048; Tet-inducible ROMK, thallium flux fluorescence; actives lie on both sides; AID 1918, 2009; 2% of 130,000 active; B-score at 10 µM;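 active = signal ratio slope over the read window, or its plate-corrected B-score, at least 3 SD from the plate mean, either direction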;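 note: B-score of the F/F0 ratio slope over 7 to 12 s after thallium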
p47phox inh: p47phox/p22phox peptide binding inhibitors, primary screen, biochemical, uHTS, NADPH oxidase regulatory subunit; fluorescence polarization, 2 h; inhibition, % at 24.7 µM; 0.53% of 220,000 active; AID 1274, 2008;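 active = inhibition above about 30%, limit read from the data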;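 note: 0% = p47phox with labelled peptide and 100% = labelled peptide alone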
Target sequence (P14598 whole entry, looked up): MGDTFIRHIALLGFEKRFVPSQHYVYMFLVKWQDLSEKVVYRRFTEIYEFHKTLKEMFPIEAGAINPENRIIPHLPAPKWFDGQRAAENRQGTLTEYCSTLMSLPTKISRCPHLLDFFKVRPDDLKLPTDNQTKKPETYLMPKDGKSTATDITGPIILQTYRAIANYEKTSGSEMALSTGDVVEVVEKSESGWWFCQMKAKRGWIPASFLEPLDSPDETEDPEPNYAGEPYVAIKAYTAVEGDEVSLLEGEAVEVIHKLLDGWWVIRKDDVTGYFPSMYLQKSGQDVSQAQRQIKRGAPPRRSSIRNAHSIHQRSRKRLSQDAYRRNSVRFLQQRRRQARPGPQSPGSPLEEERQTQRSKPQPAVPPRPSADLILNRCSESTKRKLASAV
KCC2 mod: KCC2 cotransporter modulators, thallium flux, primary screen, cell-based, HEK293 KCC2, FluoZin-2 fluorescence, MLSMR; KCC2 cells, thallium flux FluoZin-2 fluorescence; B-score of Tl+ flux slope (higher = more flux/activation; lower = inhibition) at 10 µM; 2.2% of 190,000 active; AID 1456, 2008;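 active = thallium flux slope and its plate-corrected score both differing from the plate sample mean at a set confidence after two filtering rounds, in either direction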;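 note: slope of fluorescence scaled to starting intensity during 10 to 20 s after thallium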
14-3-3 Bad inh: inhibitors of 14-3-3 zeta/Bad binding, primary screen, biochemical, TR-FRET, bovine 14-3-3 zeta; TR-FRET 14-3-3zeta/Dy647-pBad peptide displacement, 1 h; inhibition, % at 21.7 µM; 0.71% of 220,000 active;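 active = inhibition above about 70%, limit read from the data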;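 note: 0% = full 14-3-3 plus peptide FRET controls and 100% = background without 14-3-3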
KCC2 sec1: KCC2 modulators in sodium-free buffer, confirmation, cell-based, HEK293 KCC2, thallium flux, secondary assay; shares compounds with KCC2 mod; FluoZin2 fluorescence; hits give high values; normalised thallium flux (F/F0 slope) at 10 µM; 15% of 3,700 active; AID 1713, 2009;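 active = thallium flux slope above the same plate's solvent-only control mean plus 3 SD; inconclusive = the two replicate wells disagree; inactive = no significant difference from solvent-only control wells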
KCC2 bumet counter: thallium flux persisting under bumetanide in KCC2 cells, confirmation, counter-screen for KCC2 modulator project, cell-based, HEK293 KCC2, FluoZin2, secondary assay 3 | AID 1714, 2009 | normalized thallium flux at 10 µM | 49% of 3,700 active | shares compounds with KCC2 mod | HEK293-KCC2 + bumetanide/ouabain; hits give high values;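 active = thallium entry rate above the same plate's blocked-transporter control wells by more than 3 SD; inconclusive = the two repeat wells disagree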;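 note: raw slope of fluorescence over initial fluorescence between 10 and 20 s after thallium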
KCC2 secondary2: KCC2 modulators without ouabain present, confirmation, cell-based, HEK293 KCC2, thallium flux, FluoZin2, secondary assay 2; shares compounds with KCC2 mod; thallium flux FluoZin2 fluorescence; actives lie on both sides; F/F0 rise rate, 10–20 s post-thallium; normalized thallium flux at 10 µM; 23% of 3,700 active;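 active = thallium flux slope more than 3 SD above or below the plate's solvent-only control mean, mostly below; inconclusive = the two repeat wells disagreed; inactive = no significant shift from solvent-only controls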;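 note: raw slope with 0.1% DMSO as baseline and bumetanide as block control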
HEK293 Tl flux: thallium flux modulation in parental HEK cells, confirmation, counter-screen for KCC2 modulator project, cell-based, counterscreen 1. shares compounds with KCC2 mod. HEK293 parental cells, thallium flux FluoZin2, ouabain; baseline-ratio fluorescence slope, 10–20 s after thallium. thallium flux rate (normalised fluorescence) at 10 µM. 46% of 3,700 active;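 active = thallium flux rate significantly above the same plate's solvent-only control wells, beyond their mean plus 3 SD; inconclusive = the two replicate wells gave conflicting results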
KCC2 retest ouab: KCC2 inhibitors and activators, ouabain retest, confirmation, HEK-KCC2 cells. shares compounds with KCC2 mod. HEK293-KCC2, thallium flux FluoZin2 fluorescence; bidirectional: low = inhibitor, high = activator. raw Tl+ flux slope (below DMSO = inhibition, above = activation) at 10 µM. 48% of 3,700 active. AID 1717, 2009;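 active = thallium flux slope beyond 3 SD from same-plate DMSO control mean in most replicates, usually higher, sometimes lower; inconclusive = repeat tests gave conflicting results; inactive = no significant difference from controls in most replicates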;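 note: slope of initial-normalized fluorescence between seconds 10 and 20 after thallium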
HEK293 Tl flux2: native HEK Tl+ uptake effects, second counter-screen – HEK cells, counterscreen 2, counter-screen for KCC2 modulator project, confirmation; HEK293 parental, thallium flux FluoZin-2 fluorescence slope; 33% of 3,700 active; thallium flux slope at 10 µM; shares compounds with KCC2 mod;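 active = thallium flux slope above the same plate's solvent-control mean plus 3 SD in both duplicate wells; inconclusive = duplicate wells that disagreed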;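 note: run without ouabain in cells lacking the KCC2 cotransporter; slope of fluorescence scaled to its starting value between 10 and 20 s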
The depositor's hits bear a star; ? = inconclusive; . = no result given.

SMILES | WT yeast gro inh | RBBP9 inhibitor | ROMK mod | p47phox inh | KCC2 mod | 14-3-3 Bad inh | KCC2 sec1 | KCC2 bumet counter | KCC2 secondary2 | HEK293 Tl flux | KCC2 retest ouab | HEK293 Tl flux2
Cc1nn(Cc2ccccc2)c(C)c1N | -5.2 | -0.1 | -0.655 | 2.5 | 0.112 | 17.0 | . | . | . | . | . | .
O=C(CSc1nnc(-c2ccc(F)cc2)o1)N1CCN(C(=O)c2ccco2)CC1 | 8.9 | -7.9 | . | -12.5 | -4.43* | -4.0 | 0.00794 | 0.00657 | 0.0299* | 0.00447 | 0.0175* | 0.0118
O=c1c(-c2ccc(F)cc2)coc2cc(O)ccc12 | 44.7 | -6.0 | . | -19.0 | -5.76* | 0.9 | 0.00838 | 0.00655 | 0.0275 | 0.00779 | 0.0206* | ?
CC(C)(C)NC(=O)C(=O)NNC(=O)c1ccccc1 | 2.9 | -2.0 | . | -7.1 | 3.69* | 4.3 | 0.0187* | 0.034* | 0.0351 | 0.0172* | 0.0293 | 0.0118*
CCOC(=O)CC/C(C)=N\N=C1\SC(CC(=O)O)C(=O)N1c1ccccc1 (stereo not drawn) | . | -1.3 | . | -16.2 | . | 2.3 | . | . | . | . | . | .
Cc1cc(OCC(=O)NC(C)c2ccccc2)ccc1[N+](=O)[O-] (stereo not drawn) | 15.8 | -4.6 | 0.0825 | -5.7 | -0.211 | 1.2 | . | . | . | . | . | .
O=C(Nc1nc(-c2ccccc2)cs1)c1cccs1 | 34.6 | -12.6 | . | -22.6 | -1.15 | 3.5 | ? | 0.00941* | 0.0314 | 0.0073 | ? | 0.0099
Cc1onc(-c2ccccc2)c1C(=O)c1ccccc1 | . | -8.5 | 0.0551 | -2.7 | -0.0598 | 4.7 | . | . | . | . | . | .
CN1CCN(C(=S)NC(=O)c2ccc(Br)cc2)CC1 | . | -7.9 | . | -18.0 | 11.7* | -11.2 | ? | 0.0163* | 0.0321 | 0.0123* | 0.0261* | 0.0118
CC(=O)c1ccc(NC(=O)CC23CC4CC(C2)CC(n2nnc(C)n2)(C4)C3)cc1 | -2.5 | -9.9 | -0.167 | -3.2 | 0.853 | 17.0 | . | . | . | . | . | .
C/C(=N\Nc1ccc(C(=O)O)cc1)c1ccc(S(=O)(=O)NCc2ccco2)cc1 | . | -6.9 | . | -17.5 | 4.53* | -5.1 | 0.00872 | 0.00684 | 0.032 | 0.00718 | 0.0209 | 0.0103*

Screens: PubChem, several laboratories
